Compound activity: PubChem BioAssay, several laboratories
Only some compounds are listed: those with a hit (about 2.3% of all), similar ones and a draw of the others.
PPC-1+TRAIL kill – PPC-1 cancer cell killing with TRAIL present. PPC-1 cells + TRAIL, ATPLite viability luminescence. cell killing (% activity), % at 4 µM or 5 µM. actives 0.41% (n = 220,000);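 active = cell killing above 50% in the first pass at 4 µM, then a duplicate retest at 5 µM averaging 50% or more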;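 also: plate controls were cells with TRAIL plus DMSO for no effect and medium-only wells lacking cells for full effect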
STAT3 blocker – STAT3 signaling inhibition | U3A cells, IL-6 STAT3-luciferase reporter, luminescence; host cell line lacks STAT1 | inhibition, % at 5.5 µM | actives 0.89% (n = 190,000) | AID 862;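 active = inhibition above the mean inhibition across all screened compounds plus 3 SD, cut at about 44% in these data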;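 also: 0% = DMSO only wells and 100% = 100 µM nifuroxazide control wells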
STAT3 act – activators of IL-6 induced STAT3 signaling. activation (% of control), % at 5.6 µM. actives 0.91% (n = 190,000). U3A cells, IL-6 STAT3-luciferase reporter, luminescence; 100% = signal with IL-6 EC80 alone;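 active = activation above the screen-wide mean of compound activation plus 3 SD, cut at about 130% in these data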;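 also: 0% = background luminescence of wells with medium and substrate only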
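Material: STAT3-luciferase reporter U3A cells; Probe or stimulus: IL-6 (33 ng/mL); Incubation: compound pre-incubation 1 h before IL-6, then 6 h stimulation at 37 °C; Technique: luminescence from STAT3-driven luciferase reporter; Evaluation: % activation versus median of IL-6-stimulated wells; Controls: IL-6-only high control.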
C8 TRAIL sens – caspase-8 TRAIL sensitization | NB7+C8 cells + TRAIL, ATPlite viability luminescence | inhibition (viability loss, TRAIL sensitization), % at 10 µM | actives 1% (n = 360,000);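 active = compounds causing at least 50% loss of cell viability in the single-dose screen, relative to plate controls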
HSP90 inh – inhibitors of HSP90 luciferase refolding in rabbit reticulocyte lysate; luciferase refolding luminescence, 3 h; inhibition, % at 5.6 µM; actives 0.91% (n = 290,000);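 active = inhibition above the screen-wide mean plus 3 SD, computed separately per campaign, cut at about 16% in these data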;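 also: 0% = DMSO wells and 100% = 60 µM geldanamycin wells; inhibitors lower the luminescence because luciferase stays unfolded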
STAT1 blocker – inhibitors of IFN-gamma induced STAT1 signaling. inhibition, % at 5.5 µM. NIH 3T3 STAT1-luciferase reporter, luminescence. actives 0.35% (n = 200,000). AID 920;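 active = inhibition above a set limit, the mean inhibition across all tested compounds plus 3 SD, cut at about 34% in these data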;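 also: 0% = IFN-gamma with DMSO and 100% = IFN-gamma with 300 µM nifuroxazide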
HSP90 inh confirm – confirmation of HSP90 inhibitors; shares compounds with HSP90 inh; rabbit reticulocyte lysate, luciferase refolding luminescence, 3 h; inhibition, % at 5.9 µM; actives 64% (n = 2,300); in the data active = inhibition above about 18%;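 also: 0% = vehicle wells and 100% = reference inhibitor wells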
FLuc counter – firefly luciferase inhibition, HSP90 counter-screen; shares compounds with HSP90 inh; purified native firefly luciferase, luminescence; inhibition, % at 5.9 µM; actives 48% (n = 2,300); AID 1847;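 active = inhibition above the mean inhibition of all tested sample wells plus 3 SD, cut at about 10% in these data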;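 also: 0% = DMSO with luciferase and 100% = wells lacking luciferase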
Target sequence (P08659 whole entry, looked up): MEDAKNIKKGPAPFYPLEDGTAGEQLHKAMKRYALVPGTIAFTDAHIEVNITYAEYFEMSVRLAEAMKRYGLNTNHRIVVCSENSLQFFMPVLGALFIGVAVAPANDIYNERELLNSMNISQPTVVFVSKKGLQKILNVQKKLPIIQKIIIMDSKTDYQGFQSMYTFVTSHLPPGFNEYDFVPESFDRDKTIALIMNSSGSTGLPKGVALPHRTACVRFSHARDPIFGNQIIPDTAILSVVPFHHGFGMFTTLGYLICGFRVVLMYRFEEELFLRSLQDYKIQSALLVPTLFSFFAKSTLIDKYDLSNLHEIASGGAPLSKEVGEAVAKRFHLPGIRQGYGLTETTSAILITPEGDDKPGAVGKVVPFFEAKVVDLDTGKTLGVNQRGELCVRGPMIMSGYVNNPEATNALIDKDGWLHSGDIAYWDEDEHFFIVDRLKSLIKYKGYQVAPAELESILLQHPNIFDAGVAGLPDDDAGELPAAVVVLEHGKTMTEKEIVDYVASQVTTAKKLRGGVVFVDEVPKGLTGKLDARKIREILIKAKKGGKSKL
* marks the source's active call; other numbers are inactive results; nt = no result given.

SMILES	PPC-1+TRAIL kill	STAT3 blocker	STAT3 act	C8 TRAIL sens	HSP90 inh	STAT1 blocker	HSP90 inh confirm	FLuc counter
O=C(NC1CCCCC1)Oc1cc2oc(=O)sc2cc1Cl	-1	nt	nt	-4	18*	nt	2	-7
CC1CN=C(NC(C)c2ccccc2)S1 (stereo not given)	26	1	106	2	17*	-7	-4	-8
CCn1nc(/C=C/c2ccccc2)nc2c(=O)n(C)c(=O)nc1-2	14	74*	39	37	85*	86*	96*	88*
CCNc1ccc(P(=S)(N(C)C)N(C)C)cc1	-8	-1	105	-54	-2	-1	nt	nt
CCOC(=O)[C@]12Cc3cc(C)ccc3[C@H]1N(CCC(=O)OC)C(=O)c1cc(OC)ccc12	nt	nt	nt	27	nt	nt	nt	nt
